Laboratory results taken from ChEMBL document CHEMBL5149984, “Discovery of HN37 as a Potent and Chemically Stable Antiepileptic Drug Candidate” (J Med Chem, 2021).

Columns and labels:
[1] = biological target: T1, Potassium voltage-gated channel subfamily KQT member 4 (Homo sapiens) (UniProt P56696); test: Agonist activity at human KCNQ4 channel expressed in CHO cells assessed as amplitude change of outward current at 10 uM by patch clamp method; type: cell-based; details: filed as agonist
T1 sequence (whole entry): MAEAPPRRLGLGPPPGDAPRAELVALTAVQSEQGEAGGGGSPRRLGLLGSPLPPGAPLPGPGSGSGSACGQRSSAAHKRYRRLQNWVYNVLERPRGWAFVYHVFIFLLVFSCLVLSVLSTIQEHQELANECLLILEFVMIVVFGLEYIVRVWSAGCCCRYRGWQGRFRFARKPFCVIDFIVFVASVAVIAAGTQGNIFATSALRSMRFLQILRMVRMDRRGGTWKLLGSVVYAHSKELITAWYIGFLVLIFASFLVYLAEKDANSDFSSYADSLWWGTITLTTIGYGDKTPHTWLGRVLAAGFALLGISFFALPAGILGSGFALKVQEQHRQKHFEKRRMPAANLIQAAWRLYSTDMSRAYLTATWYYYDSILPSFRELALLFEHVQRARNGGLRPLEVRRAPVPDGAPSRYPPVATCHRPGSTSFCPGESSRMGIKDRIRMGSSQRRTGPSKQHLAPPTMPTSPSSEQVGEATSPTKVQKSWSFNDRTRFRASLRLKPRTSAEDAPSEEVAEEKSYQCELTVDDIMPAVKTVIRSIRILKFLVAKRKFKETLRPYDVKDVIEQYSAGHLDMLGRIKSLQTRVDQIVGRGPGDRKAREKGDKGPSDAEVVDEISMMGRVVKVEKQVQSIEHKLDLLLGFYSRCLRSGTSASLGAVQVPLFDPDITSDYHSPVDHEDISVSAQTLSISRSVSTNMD
Outline: (§1)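 Whole-cell patch clamp at room temperature on CHO cells (DMEM/F12, 10% FBS) transiently co-transfected with EGFP and hKCNQ1, rKCNQ2, rKCNQ3 A278T, hKCNQ4 or hKCNQ5; KCNQ2/3 at 1:1 cDNA ratio. Pipette solution 145 mM KCl, 5 mM MgATP, pH 7.3; bath 140 mM NaCl, 5 mM KCl, pH 7.4, under perfusion. V1/2 from Boltzmann fits; I/I0 is current amplitude with versus without compound; n = 4−6.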

[2] = tested on: Mus musculus; test: Anticonvulsant activity in MES induced Kunming mouse model of seizure at 30 mg/kg, po after 1 hr; type: functional
Outline: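 MES test in male KM mice. Compounds freshly suspended in 0.5% CMC-Na and given by gavage at 20 mL/kg; 160 V stimulus through ear clips. Protection scored as absence of hindlimb tonic extension; time course at 0.25, 0.5, 1 and 2 h, otherwise tested at 1 h. ED50 from dose−response by nonlinear regression; Fisher's exact test versus vehicle.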

[3] = biological target: Cytochrome P450 3A4 (Homo sapiens, UniProt P08684); test: Time dependent inhibition of human liver microsome CYP3A4 preincubated for 0.5 hrs in presence or absence of NADPH followed by midazolam addition by LC-MS/MS method; type: ADME, microsomes
Outline: (§2)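 Human liver microsomes preincubated 0.5 h with 0.10–50 μM test compound, with or without NADPH, then CYP-specific probe substrate added and incubation continued. Metabolite measured by LC-MS/MS; % activity remaining relative to no-compound control; IC50 fitted by Probit model. For CYP3A4, midazolam 1′-hydroxylation and testosterone 6β-hydroxylation were read separately.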

[4] = biological target: Cytochrome P450 2B6 (Homo sapiens, UniProt P20813); test: Time dependent inhibition of human liver microsome CYP2B6 preincubated for 0.5 hrs in presence of NADPH followed by substrate addition by LC-MS/MS method; type: ADME, microsomes; outline: as §2
[5] = Clearance in Kunming mouse plasma at 2 mg/kg, iv measured upto 24 hrs by LC-MS/MS method; type: ADME, organism-based
Outline: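 Male KM mice fasted 12 h before and 2 h after iv dosing at 2 mg/kg (oral formulation of 5% DMSO/5% Tween 80/saline diluted with saline containing 1% Tween 80); n = 3 per time point. Blood from the retro-orbital venous plexus at 0.083–24 h; plasma extracted with acetonitrile plus internal standard and analysed by LC−MS/MS.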

[6] = biological target: T2, Potassium voltage-gated channel subfamily KQT member 1 (Homo sapiens, UniProt P51787); test: Agonist activity at human KCNQ1 channel expressed in CHO cells assessed as amplitude change of outward current at 0.1 uM by patch clamp method; type: cell-based; outline: as §1
T2 sequence (P51787 whole entry): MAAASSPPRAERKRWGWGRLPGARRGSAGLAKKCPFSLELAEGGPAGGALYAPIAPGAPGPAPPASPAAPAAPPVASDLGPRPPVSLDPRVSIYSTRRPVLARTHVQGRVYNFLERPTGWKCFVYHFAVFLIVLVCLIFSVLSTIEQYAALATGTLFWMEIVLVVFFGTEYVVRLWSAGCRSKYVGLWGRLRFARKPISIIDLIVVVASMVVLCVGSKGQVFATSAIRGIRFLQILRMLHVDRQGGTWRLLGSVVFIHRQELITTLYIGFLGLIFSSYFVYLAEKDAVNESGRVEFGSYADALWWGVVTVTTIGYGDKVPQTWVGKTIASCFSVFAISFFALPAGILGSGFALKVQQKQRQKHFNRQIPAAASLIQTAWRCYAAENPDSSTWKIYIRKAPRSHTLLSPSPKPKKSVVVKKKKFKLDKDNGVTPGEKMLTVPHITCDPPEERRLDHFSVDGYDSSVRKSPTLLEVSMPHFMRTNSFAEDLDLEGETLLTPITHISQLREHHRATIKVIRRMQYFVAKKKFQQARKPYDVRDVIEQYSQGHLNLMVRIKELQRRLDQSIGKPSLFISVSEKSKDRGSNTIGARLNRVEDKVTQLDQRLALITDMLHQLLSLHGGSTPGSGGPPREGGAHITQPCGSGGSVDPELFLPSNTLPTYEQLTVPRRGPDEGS

[7] = Oral bioavailability in Kunming mouse plasma at 5 mg/kg measured upto 24 hrs by LC-MS/MS method; type: ADME, organism-based
Outline: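 Male KM mice (18−24 g) fasted 12 h before and 2 h after dosing, given 5 mg/kg orally in 5% DMSO/5% Tween 80/90% normal saline (n = 3 per time point). Aortic blood taken at 0.25–24 h and whole brain collected. Acetonitrile extraction with internal standard, then LC−MS/MS. Bioavailability calculated against the 2 mg/kg i.v. arm.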

[8] = biological target: Cytochrome P450 2C19 (Homo sapiens, UniProt P33261); test: Time dependent inhibition of human liver microsome CYP2C19 preincubated for 0.5 hrs in presence or absence of NADPH followed by substrate addition by LC-MS/MS method; type: ADME, microsomes; outline: as §2
[9] = Ratio of drug concentration in Kunming mouse brain to plasma by rotarod test
[10] = biological target: Cytochrome P450 2D6 (Homo sapiens, UniProt P10635); test: Time dependent inhibition of human liver microsome CYP2D6 preincubated for 0.5 hrs in presence or absence of NADPH followed by substrate addition by LC-MS/MS method; type: ADME, microsomes; outline: as §2
Chain of Cytochrome P450 2D6 (P10635 whole entry): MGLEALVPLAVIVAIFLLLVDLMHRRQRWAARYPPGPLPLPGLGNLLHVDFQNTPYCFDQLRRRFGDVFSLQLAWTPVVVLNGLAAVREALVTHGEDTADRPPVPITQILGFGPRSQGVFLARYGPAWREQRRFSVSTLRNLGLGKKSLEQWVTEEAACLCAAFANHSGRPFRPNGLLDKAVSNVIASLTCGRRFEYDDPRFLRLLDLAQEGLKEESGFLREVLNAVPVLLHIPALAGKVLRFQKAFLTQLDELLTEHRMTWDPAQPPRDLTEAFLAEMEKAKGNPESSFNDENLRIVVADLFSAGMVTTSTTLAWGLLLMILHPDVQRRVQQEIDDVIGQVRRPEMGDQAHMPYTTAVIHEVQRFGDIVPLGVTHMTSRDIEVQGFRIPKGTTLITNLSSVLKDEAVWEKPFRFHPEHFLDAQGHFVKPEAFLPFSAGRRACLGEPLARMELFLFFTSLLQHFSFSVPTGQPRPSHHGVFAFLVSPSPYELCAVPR

Chain of Cytochrome P450 2B6 (P20813 whole entry): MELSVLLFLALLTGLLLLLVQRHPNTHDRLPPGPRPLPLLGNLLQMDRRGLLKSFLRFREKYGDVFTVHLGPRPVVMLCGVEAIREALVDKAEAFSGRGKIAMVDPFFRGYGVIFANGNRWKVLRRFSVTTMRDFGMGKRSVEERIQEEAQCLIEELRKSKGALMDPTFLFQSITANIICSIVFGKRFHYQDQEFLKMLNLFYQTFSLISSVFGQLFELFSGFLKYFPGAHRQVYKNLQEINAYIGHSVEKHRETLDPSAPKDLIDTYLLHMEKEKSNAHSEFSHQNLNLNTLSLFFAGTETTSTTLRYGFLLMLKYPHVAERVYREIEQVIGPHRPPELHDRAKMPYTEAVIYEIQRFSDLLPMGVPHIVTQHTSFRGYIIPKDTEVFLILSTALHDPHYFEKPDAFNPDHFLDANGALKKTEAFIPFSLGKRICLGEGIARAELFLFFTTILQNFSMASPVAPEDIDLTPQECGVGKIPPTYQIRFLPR
Chain of Cytochrome P450 2C19 (P33261 whole entry): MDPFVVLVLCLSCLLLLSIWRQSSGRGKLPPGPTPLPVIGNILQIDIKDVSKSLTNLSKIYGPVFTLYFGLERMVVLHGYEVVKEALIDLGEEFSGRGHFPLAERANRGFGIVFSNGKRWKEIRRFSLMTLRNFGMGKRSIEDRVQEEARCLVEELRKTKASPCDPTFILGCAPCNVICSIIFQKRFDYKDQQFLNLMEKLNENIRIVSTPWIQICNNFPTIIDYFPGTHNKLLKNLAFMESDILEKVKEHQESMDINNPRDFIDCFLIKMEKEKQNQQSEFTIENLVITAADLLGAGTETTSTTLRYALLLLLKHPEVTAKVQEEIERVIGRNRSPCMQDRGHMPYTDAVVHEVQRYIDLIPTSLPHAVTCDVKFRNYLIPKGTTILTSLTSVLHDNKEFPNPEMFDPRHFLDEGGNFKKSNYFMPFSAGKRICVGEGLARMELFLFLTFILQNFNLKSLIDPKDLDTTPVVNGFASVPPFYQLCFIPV
Chain of Cytochrome P450 3A4 (P08684 whole entry): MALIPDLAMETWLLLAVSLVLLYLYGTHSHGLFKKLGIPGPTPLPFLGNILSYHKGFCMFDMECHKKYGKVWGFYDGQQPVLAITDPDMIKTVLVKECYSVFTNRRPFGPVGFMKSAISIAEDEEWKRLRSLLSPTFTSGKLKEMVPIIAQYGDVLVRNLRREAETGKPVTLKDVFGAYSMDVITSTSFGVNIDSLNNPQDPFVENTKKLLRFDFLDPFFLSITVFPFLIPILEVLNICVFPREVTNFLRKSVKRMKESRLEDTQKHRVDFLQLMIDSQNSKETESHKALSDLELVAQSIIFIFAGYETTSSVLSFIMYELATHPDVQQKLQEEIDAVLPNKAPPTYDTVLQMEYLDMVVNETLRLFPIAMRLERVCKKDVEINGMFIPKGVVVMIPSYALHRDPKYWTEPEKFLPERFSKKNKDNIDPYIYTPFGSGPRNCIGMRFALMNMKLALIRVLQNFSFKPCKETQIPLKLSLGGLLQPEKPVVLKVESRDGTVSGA

| Compound | Activity [1] | Activity [2] [%] | IC50 [3] [µM] | IC50 [4] [µM] | clearance [5] [mL/min/kg] | Activity [6] | bioavailability [7] [%] | IC50 [8] [µM] | Kp [9] | IC50 [10] [µM] |
| --- | --- | --- | --- | --- | --- | --- | --- | --- | --- | --- |
| CCOC(=O)Nc1ccc(NCc2ccc(F)cc2)cc1N [EZOGABINE] | 2.85 | 60 | – | – | – | – | – | – | – | – |
| C#CCN(Cc1ccc(F)cc1)c1cc(C)c(NC(=O)OC)c(C)c1 | – | – | > 50 | 5.76 | 61.3 | 0.99 | 24.2 | > 50 | 1.9 | > 50 |
